Results from BindingDB's records for doi:10.1016/j.bmc.2019.02.023 (Wesleyan University, 2019).

The compounds below were run against Beta-lactamase (Enterobacter cloacae, UniProt P05364) (assay: Irreversible inhibition of Enterobacter cloacae P99 beta-lactamase using cephalothin as substrate by spectrophotometric analysis). Details: read-out: kon (M-1-s-1).
In short: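 P99 class C β-lactamase (stock concentration by A280, ε 7.1 x 10⁴ M⁻¹cm⁻¹) incubated with inhibitor in 20 mM MOPS pH 7.5, 0.1% BSA, 25 °C. Aliquots diluted 1:50 into 300 μM cephalothin; initial rates followed at 270 nm over time. Titration: 150 nM enzyme with 0–2.0 μM inhibitor to end-point. Time-course and titration data fitted jointly to Scheme 2, k2 fixed at 100 s⁻¹, giving k1, k2/k3 and k_i.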

Chain of Beta-lactamase (P05364 whole entry): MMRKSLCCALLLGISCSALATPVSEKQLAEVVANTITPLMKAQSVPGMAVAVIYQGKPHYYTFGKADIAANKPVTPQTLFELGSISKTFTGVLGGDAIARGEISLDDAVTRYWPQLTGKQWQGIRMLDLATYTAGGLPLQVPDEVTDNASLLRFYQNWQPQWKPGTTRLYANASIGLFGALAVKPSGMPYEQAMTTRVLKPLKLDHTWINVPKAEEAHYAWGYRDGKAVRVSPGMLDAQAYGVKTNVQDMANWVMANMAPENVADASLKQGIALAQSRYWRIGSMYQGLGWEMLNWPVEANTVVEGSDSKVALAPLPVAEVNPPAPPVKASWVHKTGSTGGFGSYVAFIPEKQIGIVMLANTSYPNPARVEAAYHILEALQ

Compared with `N[C@H](CCCOC(=O)NOC(=O)Oc1ccccc1)C(=O)O`, `O=C(O)CCCCOC(=O)NOC(=O)Oc1ccccc1` is 1.9-fold lower in kon: 16000 M⁻¹ s⁻¹ for the first, 8500 M⁻¹ s⁻¹ for the second.

`CCCCOC(=O)NOC(=O)Oc1ccccc1` and `O=C(NOC(=O)Oc1ccccc1)OCCc1ccccc1` are within 1.5-fold of each other in kon: 1100 M⁻¹ s⁻¹ for the first, 1400 M⁻¹ s⁻¹ for the second.

For `O=C(NOC(=O)Oc1ccccc1)OCc1ccccc1`, the kon was 2000 M⁻¹ s⁻¹.
